Active and inactive are the calls of the source. No cut-off for these calls is given here.
Tests used:
[1] = target: cAMP-dependent protein kinase catalytic subunit alpha (Homo sapiens, UniProt P17612); assay: Inhibition of PKAalpha
[2] = target: High affinity nerve growth factor receptor (Homo sapiens, UniProt P04629); assay: Inhibition of TRKA
[3] = target: Serine/threonine-protein kinase PAK 4 (Homo sapiens, UniProt O96013); assay: Inhibition of PAK4
[4] = target: Cyclin-dependent kinase 1/cyclin B1 (Homo sapiens, UniProt P06493); assay: Inhibition of CDK1/cyclin B; format: protein-complex assay
Chain of Cyclin-dependent kinase 1/cyclin B1 (P06493 whole entry): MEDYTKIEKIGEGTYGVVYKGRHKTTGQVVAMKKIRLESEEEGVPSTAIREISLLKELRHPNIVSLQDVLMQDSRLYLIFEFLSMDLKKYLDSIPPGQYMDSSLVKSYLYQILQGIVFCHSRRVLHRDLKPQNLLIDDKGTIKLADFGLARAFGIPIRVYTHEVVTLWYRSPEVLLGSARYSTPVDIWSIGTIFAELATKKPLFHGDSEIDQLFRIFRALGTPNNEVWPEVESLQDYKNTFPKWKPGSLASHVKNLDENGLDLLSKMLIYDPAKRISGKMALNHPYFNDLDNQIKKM
Chain of Cyclin-dependent kinase 1/cyclin B1 (P14635 whole entry, further chain): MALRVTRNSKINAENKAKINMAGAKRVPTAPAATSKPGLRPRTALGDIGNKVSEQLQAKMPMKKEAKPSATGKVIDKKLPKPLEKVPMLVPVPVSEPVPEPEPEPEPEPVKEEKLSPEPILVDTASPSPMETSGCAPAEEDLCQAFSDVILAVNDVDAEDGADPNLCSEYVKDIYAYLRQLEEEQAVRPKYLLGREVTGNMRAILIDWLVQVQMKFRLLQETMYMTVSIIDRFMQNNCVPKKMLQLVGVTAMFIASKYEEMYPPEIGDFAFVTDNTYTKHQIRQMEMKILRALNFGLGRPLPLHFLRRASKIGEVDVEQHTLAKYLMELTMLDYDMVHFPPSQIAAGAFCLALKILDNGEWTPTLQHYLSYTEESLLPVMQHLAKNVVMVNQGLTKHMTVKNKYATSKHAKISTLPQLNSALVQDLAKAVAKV

[5] = Tmax in Nu/Nu Balb Harlan mouse at 10 mg/kg, po; format: ADME, organism-based; parameters: dose 10 mg/kg, route oral; settings: in vivo
[6] = target: Serine/threonine-protein kinase Nek6 (Homo sapiens, UniProt Q9HC98); assay: Inhibition of NEK6
Chain of Serine/threonine-protein kinase Nek6 (Q9HC98 whole entry): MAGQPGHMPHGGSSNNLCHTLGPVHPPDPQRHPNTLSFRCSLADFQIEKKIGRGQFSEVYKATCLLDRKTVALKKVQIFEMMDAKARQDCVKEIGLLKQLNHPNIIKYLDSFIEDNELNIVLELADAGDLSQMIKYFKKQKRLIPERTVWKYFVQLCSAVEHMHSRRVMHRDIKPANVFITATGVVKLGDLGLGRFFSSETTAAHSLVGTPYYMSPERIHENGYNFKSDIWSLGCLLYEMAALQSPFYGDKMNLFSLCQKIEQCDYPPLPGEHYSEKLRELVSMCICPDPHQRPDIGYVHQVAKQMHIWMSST

[7] = target: Tyrosine-protein kinase Lck (Homo sapiens, UniProt P06239); assay: Inhibition of LCK
[8] = target: Serine/threonine-protein kinase PLK2 (Homo sapiens, UniProt Q9NYY3); assay: Inhibition of PLK2
Chain of Serine/threonine-protein kinase PLK2 (Q9NYY3 whole entry): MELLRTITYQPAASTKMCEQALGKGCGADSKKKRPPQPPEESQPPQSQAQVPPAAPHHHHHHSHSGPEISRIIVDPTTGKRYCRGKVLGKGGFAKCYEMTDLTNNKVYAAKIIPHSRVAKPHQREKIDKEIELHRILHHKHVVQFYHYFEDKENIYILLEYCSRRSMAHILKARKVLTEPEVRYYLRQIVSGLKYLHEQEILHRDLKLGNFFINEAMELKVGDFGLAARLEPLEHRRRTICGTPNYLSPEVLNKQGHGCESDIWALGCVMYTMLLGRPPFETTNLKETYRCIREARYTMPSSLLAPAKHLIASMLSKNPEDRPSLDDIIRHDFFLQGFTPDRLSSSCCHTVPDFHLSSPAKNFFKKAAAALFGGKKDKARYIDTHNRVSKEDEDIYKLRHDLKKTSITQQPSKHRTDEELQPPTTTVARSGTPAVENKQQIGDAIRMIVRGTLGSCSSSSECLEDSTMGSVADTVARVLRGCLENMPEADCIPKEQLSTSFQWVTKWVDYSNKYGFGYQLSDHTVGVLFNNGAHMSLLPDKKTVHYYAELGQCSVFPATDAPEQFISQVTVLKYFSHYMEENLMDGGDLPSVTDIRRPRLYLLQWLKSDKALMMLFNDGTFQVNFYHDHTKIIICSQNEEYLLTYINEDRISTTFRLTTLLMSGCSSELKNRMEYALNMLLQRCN

LNCaP = assay: Antiproliferative activity against human LNCAP cells; format: functional, cell-based
[9] = target: Cyclin-dependent kinase 4/cyclin D1 (Homo sapiens, UniProt P11802); assay: Inhibition of CDK4/cyclin D1; format: protein-complex assay
MOLM-13 = assay: Antiproliferative activity against human MOLM13 cells; format: functional, cell-based
[10] = Inhibition of SULU1
[11] = Antiproliferative activity against human SUP-M2 cells; format: functional, cell-based
A2780 [12] = assay: Cell cycle arrest in human A2780 cells assessed as increase of phospho Ser10 histone H3 level at 0.05 to 5 uM after 1 hr by Western blotting analysis; format: functional, cell-based
In short: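 A2780 cells got 1 h exposure at 0.05, 0.5 and 5 µM, with nocodazole-treated cells as comparator. Western blot was used to probe the PLK1 substrate marker pSer46 TCTP and the mitotic marker pSer10 histone H3.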

[13] = target: Vascular endothelial growth factor receptor 2 (Homo sapiens, UniProt P35968); assay: Inhibition of VEGFR2
Chain of Vascular endothelial growth factor receptor 2 (P35968 whole entry): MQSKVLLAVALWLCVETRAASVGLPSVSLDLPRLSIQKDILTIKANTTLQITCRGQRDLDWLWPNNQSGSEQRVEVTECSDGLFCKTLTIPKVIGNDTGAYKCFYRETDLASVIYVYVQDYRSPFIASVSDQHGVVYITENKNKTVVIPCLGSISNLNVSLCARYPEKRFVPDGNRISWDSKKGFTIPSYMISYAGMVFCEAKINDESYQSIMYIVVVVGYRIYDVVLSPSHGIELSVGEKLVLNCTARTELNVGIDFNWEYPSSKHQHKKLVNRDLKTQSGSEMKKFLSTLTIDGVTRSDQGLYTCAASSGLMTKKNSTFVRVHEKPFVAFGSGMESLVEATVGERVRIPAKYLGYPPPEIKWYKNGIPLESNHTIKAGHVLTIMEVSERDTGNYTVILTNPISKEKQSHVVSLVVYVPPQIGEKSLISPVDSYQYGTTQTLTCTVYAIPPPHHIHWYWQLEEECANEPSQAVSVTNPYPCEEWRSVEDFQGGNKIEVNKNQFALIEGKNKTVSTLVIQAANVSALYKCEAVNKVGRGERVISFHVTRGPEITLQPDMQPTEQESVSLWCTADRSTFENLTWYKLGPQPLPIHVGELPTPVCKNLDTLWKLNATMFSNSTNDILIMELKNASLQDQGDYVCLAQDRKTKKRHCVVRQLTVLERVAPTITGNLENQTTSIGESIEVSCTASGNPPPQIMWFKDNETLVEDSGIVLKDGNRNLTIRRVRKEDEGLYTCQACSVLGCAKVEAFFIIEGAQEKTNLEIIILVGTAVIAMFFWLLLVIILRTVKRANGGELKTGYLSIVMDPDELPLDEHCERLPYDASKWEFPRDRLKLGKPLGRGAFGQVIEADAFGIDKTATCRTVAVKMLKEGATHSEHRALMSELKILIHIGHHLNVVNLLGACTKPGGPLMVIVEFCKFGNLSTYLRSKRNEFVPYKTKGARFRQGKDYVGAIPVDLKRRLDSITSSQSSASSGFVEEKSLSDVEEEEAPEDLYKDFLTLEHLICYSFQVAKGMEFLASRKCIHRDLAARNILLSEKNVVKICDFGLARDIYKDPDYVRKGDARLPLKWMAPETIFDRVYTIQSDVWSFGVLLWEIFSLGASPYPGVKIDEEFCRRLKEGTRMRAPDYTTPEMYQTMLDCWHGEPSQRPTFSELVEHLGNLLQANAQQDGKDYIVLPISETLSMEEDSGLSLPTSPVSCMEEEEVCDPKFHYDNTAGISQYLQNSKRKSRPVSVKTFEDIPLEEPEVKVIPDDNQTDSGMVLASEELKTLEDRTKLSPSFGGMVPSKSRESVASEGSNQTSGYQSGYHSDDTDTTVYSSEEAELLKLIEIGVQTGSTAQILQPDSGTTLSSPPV

Caco-2 = assay: Apparent permeability across human Caco2 cells; format: ADME, cell-based
[14] = Half life in Nu/Nu Balb Harlan mouse at 10 mg/kg, iv; format: ADME, organism-based; parameters: dose 10 mg/kg, route intravenous; settings: in vivo
In short: (§1)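 Male Balb Nu/Nu mice (Harlan) received a single 10 mg/kg intravenous dose, n = 3 animals per study. Vehicle was either trifluoroacetate salt in dextrose or free base in 50% PEG 400/glucosate, depending on compound. Parameters were reported as mean ± standard deviation.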

MOLT-4 = assay: Antiproliferative activity against human MOLT4 cells; format: functional, cell-based
[15] = target: Mitogen-activated protein kinase 14 (Homo sapiens, UniProt Q16539); assay: Inhibition of P38alpha
Chain of Mitogen-activated protein kinase 14 (Q16539 whole entry): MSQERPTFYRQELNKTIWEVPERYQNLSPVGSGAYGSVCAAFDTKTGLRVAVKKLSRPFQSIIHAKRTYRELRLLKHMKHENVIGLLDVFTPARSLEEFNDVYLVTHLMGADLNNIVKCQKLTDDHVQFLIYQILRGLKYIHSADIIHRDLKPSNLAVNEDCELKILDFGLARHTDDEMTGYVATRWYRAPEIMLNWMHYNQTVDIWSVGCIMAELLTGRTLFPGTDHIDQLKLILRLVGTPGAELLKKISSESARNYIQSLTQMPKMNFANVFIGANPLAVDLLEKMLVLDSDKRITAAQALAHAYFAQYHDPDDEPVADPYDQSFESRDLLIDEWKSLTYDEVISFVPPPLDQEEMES

A2780 [16] = assay: Cell cycle arrest in human A2780 cells assessed as increase of phospho Ser10 histone H3 level after 24 hrs by Western blotting analysis; format: functional, cell-based
In short: (§2)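 A2780 cells were treated for 24 h at 0.05, 0.5 and 5 µM, with nocodazole as positive control. Lysates were immunoblotted for pSer10 histone H3, pThr199 nucleophosmin, cyclin B1, cyclin A, PARP cleavage and caspase 3 activation.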

[17] = target: Receptor-type tyrosine-protein kinase FLT3 (Homo sapiens, UniProt P36888); assay: Inhibition of FLT3
[18] = AUC (0 to infinity) in Nu/Nu Balb Harlan mouse at 10 mg/kg, iv; format: ADME, organism-based; parameters: time infinity, dose 10 mg/kg, route intravenous; settings: plasma; in short: as §1
[19] = target: Cyclin-dependent kinase 2/cyclin A (Homo sapiens, UniProt P24941); assay: Inhibition of CDK2/cyclin A; format: protein-complex assay
A2780 [20] = assay: Induction of apoptosis in human A2780 cells assessed as caspase3 activation at 5 uM after 24 hrs by Western blotting analysis; format: functional, cell-based; in short: as §2
A-375 = assay: Antiproliferative activity against human A375 cells; format: functional, cell-based

Chain of Serine/threonine-protein kinase PAK 4 (O96013 whole entry): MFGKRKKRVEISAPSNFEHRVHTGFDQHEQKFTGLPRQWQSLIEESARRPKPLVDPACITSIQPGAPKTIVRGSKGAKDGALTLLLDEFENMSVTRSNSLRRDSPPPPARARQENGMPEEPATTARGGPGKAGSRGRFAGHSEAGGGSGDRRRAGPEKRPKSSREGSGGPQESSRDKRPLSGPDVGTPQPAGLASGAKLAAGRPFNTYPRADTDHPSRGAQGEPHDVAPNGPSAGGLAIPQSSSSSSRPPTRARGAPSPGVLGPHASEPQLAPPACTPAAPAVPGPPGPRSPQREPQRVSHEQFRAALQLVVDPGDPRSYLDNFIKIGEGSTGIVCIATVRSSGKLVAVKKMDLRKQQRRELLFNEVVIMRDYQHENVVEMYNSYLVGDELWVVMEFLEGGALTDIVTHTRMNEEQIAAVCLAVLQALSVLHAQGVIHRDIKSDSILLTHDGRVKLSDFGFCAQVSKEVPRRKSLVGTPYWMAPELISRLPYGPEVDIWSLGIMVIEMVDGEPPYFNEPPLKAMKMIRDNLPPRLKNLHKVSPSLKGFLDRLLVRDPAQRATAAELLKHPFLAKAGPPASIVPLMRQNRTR
Chain of High affinity nerve growth factor receptor (P04629 whole entry): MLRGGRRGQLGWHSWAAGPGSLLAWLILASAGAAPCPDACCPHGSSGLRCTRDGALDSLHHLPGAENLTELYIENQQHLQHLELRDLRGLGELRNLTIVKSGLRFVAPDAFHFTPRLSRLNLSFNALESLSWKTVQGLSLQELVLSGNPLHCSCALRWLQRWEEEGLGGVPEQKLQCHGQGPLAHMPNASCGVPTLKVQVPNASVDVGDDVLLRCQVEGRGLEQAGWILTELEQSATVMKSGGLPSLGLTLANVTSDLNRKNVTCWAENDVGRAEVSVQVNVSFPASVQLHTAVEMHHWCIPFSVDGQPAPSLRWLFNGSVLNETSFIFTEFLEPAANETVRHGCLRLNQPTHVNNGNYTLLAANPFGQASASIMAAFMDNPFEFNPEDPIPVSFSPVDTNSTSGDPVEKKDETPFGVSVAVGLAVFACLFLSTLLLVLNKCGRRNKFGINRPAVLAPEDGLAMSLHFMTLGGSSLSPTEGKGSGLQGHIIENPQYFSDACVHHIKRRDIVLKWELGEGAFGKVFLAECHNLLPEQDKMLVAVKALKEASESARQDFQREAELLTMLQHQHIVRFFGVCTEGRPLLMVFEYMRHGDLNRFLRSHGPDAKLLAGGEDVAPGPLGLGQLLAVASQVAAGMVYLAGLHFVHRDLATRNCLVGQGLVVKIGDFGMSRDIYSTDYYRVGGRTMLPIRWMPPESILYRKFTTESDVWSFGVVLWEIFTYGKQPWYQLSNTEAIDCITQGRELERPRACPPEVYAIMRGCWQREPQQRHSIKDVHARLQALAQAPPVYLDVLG

IC50 [1]: > 10 µM
IC50 [2]: > 10 µM
IC50 [3]: > 10 µM
IC50 [4]: > 10 µM
Tmax [5]: 1.5 h
IC50 [6]: > 10 µM
IC50 [7]: > 10 µM
IC50 [8]: > 10 µM
IC50 (LNCaP): 0.026 µM
IC50 [9]: > 10 µM
IC50 (MOLM-13): 0.021 µM
IC50 [10]: > 10 µM
IC50 [13]: > 10 µM
Papp (Caco-2): permeable
half-life [14]: 0.52 h
IC50 (MOLT-4): 0.017 µM
IC50 [15]: > 10 µM
IC50 [17]: 0.659 µM
AUC(0-inf) [18]: 5.78 µM·h
IC50 [19]: > 10 µM
IC50 (A-375): 0.027 µM
Structure (SMILES): CN1CCN(c2ccc(OC(F)(F)F)c(Nc3nccc(-c4cc5c(n4C)CCNC5=O)n3)c2)CC1
IC50 [11]: 0.053 µM
Activity (A2780 [12]): Active
Activity (A2780 [16]): Dose-dependent effect
Activity (A2780 [20]): Active

From ChEMBL document CHEMBL1933058, “5-(2-amino-pyrimidin-4-yl)-1H-pyrrole and 2-(2-amino-pyrimidin-4-yl)-1,5,6,7-tetrahydro-pyrrolo[3,2-c]pyridin-4-one derivatives as new classes of selective and orally available Polo-like kinase 1 inhibitors” (Bioorg Med Chem Lett, 2012)
